The source of these data is ChEMBL document CHEMBL1938246, “Eudesmane-type sesquiterpene lactones inhibit multiple steps in the NF-κB signaling pathway induced by inflammatory cytokines” (Bioorg Med Chem Lett, 2012).

The source made the active and inactive calls. The calls are words filed in the database; no cut-off is given here.

For data set [1], the system named is A549. Nature of the data set: Inhibition of NFkappaB-mediated ICAM1 protein expression in IL1alpha-stimulated human A549 cells preincubated for 1 hr prior IL1alpha challenge measured after 6 hrs by Western blot analysis. The data set is classed as cell-based. In general terms: Immunoblotting shows a protein as a band on a membrane.
Data set [2] deals with A549. Nature of the data set: Inhibition of IL1alpha-induced IkappaBalpha degradation in human A549 cells at 100 uM incubated for 1 hr prior IL1alpha challenge measured after 15 mins by Western blot analysis. The class given is functional, cell-based. Summed up:
(§1)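 A549 cells preincubated 1 h with compound at the stated concentrations, then given IL-1α (0.25 ng/mL) or TNF-α (2.5 ng/mL). IκBα degradation then monitored.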

Data set [3] can be described thus: Selectivity ratio of IC50 for human A549 cells to IC50 for NFkappaB-mediated ICAM1 expression in human A549 cells. To be noted: read-out: Ratio IC50. The data set is classed as ADME, cell-based.
The subject of data set [4] is A549. The experiment in a line: Inhibition of NF-kappaB p50 nuclear translocation in IL1alpha-stimulated human A549 cells at 30 to 100 uM incubated for 1 hr prior IL1alpha challenge measured after 30 mins by Western blot analysis. The data set is classed as cell-based. The method in brief: (§2)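 A549 cells pretreated 1 h with compound at the stated concentrations, then stimulated 30 min with IL-1α (0.25 ng/mL) or TNF-α. p65 and p50 subunits then assessed for movement from cytoplasm to nucleus.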

Data set [5] deals with A549. Nature of the data set: Cytotoxicity against human A549 cells after 24 hrs by MTT assay. The data set is classed as cell-based. To be noted: a549, 24 h. The method in brief:
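A549 cells exposed to serial dilutions of compound for 24 h. Viability (%) by MTT assay on triplicate cultures. IC50 (µM) is the mean of four independent experiments.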
Background: Tetrazolium dyes change colour on reduction, which living cells bring about.

Data set [6] deals with A549. Nature of the data set: Inhibition of TNF-alpha-induced IkappaBalpha degradation in human A549 cells at 100 uM incubated for 1 hr prior TNFalpha challenge measured after 15 mins by Western blot analysis. The class given is functional, cell-based. Summed up: as §1
For data set [7], the system named is A549. The experiment in a line: Inhibition of NF-kappaB p50 nuclear translocation in TNFalpha-stimulated human A549 cells at 30 to 100 uM incubated for 1 hr prior TNFalpha challenge measured after 30 mins by Western blot analysis. The data set is classed as cell-based. The method in brief: as §2
For data set [8], the system named is A549. The experiment in a line: Inhibition of NFkappaB-mediated ICAM1 protein expression in TNFalpha-stimulated human A549 cells preincubated for 1 hr prior TNFalpha challenge measured after 6 hrs by Western blot analysis. The data set is classed as cell-based.
In data set [9] the target is Transcription factor p65 (Homo sapiens) (UniProt Q04206). Nature of the data set: Inhibition of NF-kappaB p65 nuclear translocation in TNFalpha-stimulated human A549 cells at 30 to 100 uM incubated for 1 hr prior TNFalpha challenge measured after 30 mins by Western blot analysis. The class given is cell-based. The method in brief: as §2
Data set [10] deals with T1, NF-kappa-B inhibitor alpha (Homo sapiens) (UniProt P25963).
T1 sequence (whole entry): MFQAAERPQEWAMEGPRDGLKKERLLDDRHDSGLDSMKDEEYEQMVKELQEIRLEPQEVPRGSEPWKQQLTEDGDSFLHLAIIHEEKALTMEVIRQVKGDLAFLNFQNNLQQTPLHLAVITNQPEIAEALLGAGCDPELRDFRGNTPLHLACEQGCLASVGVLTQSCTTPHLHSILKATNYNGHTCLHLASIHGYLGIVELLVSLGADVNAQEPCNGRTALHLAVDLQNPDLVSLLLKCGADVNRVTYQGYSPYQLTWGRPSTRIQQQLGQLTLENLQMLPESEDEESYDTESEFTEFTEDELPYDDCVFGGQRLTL
The experiment in a line: Inhibition of IL1alpha-induced IkappaBalpha phosphorylation in human A549 cells at 100 uM incubated for 1 hr prior IL1alpha challenge measured after 15 mins by Western blot analysis in the presence of proteasome inhibitor MG-132. The data set is classed as cell-based. Summed up:
(§3)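 A549 cells preincubated 1 h with or without the proteasome inhibitor MG-132 (20 µM) or with compound at various concentrations. Then stimulated 15 min with IL-1α (0.25 ng/mL) or TNF-α (2.5 ng/mL), or left unstimulated, with compound present. IκBα phosphorylation then examined.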

In data set [11] the target is T1, NF-kappa-B inhibitor alpha (Homo sapiens). The experiment in a line: Inhibition of TNF-alpha-induced IkappaBalpha phosphorylation in human A549 cells at 100 uM incubated for 1 hr prior TNFalpha challenge measured after 15 mins by Western blot analysis in the presence of proteasome inhibitor MG-132. The data set is classed as cell-based. The method in brief:
as §3

Data set [12] deals with Transcription factor p65 (Homo sapiens) (UniProt Q04206). The experiment in a line: Inhibition of NF-kappaB p65 nuclear translocation in IL1alpha-stimulated human A549 cells at 30 to 100 uM incubated for 1 hr prior IL1alpha challenge measured after 30 mins by Western blot analysis. The data set is classed as cell-based. The method in brief: as §2
Data set [13] can be described thus: (§4) Inhibition of NFkappaB-mediated ICAM1 expression in TNFalpha-stimulated human A549 cells treated 1 hr before TNFalpha challenge measured after 6 hrs by ELISA. The data set is classed as cell-based. Summed up:
(§5)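 A549 cells preincubated 1 h with serial dilutions of compound, then stimulated with IL-1α (0.25 ng/mL) or TNF-α (2.5 ng/mL) for 6 h with compound still present. Cell-surface ICAM-1 (%) by cell ELISA on triplicate cultures. IC50 (µM) is the mean of at least three independent experiments.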
(In general: In an ELISA, binding on a coated surface is turned into a signal by an enzyme label.)

Data set [14] deals with A549. Described as §4. The class given is cell-based. The method in brief: as §5
A short description of data set [15]: (§6) Inhibition of NFkappaB-mediated ICAM1 expression in IL1alpha-stimulated human A549 cells treated 1 hr before IL1alpha challenge measured after 6 hrs by ELISA. The data set is classed as cell-based. Summed up: as §5
The test system of data set [16] is A549. The description is as §6. The data set is classed as cell-based. Summed up:
as §5

In data set [17] the test system is A549. Nature of the data set: Inhibition of NF-kappaB p50 nuclear translocation in IL1alpha-stimulated human A549 cells at 100 uM incubated for 1 hr prior IL1alpha challenge measured after 30 mins by Western blot analysis. The class given is cell-based. Summed up: as §2
For data set [18], the target named is Transcription factor p65 (Homo sapiens) (UniProt Q04206). Nature of the data set: Inhibition of NF-kappaB p65 nuclear translocation in TNFalpha-stimulated human A549 cells at 100 uM incubated for 1 hr prior TNFalpha challenge measured after 30 mins by Western blot analysis. The class given is cell-based. The method in brief:
as §2

The target is the same in data set [19]. Nature of the data set: Inhibition of NF-kappaB p65 nuclear translocation in IL1alpha-stimulated human A549 cells at 100 uM incubated for 1 hr prior IL1alpha challenge measured after 30 mins by Western blot analysis. The class given is cell-based. Summed up:
as §2

Data set [20] relates to A549. The experiment in a line: Cytotoxicity against human A549 cells at 100 to 320 uM after 24 hrs by MTT assay. The class given is cell-based. To be noted: a549, 24 h.
In data set [21] the test system is A549. The experiment in a line: Inhibition of NF-kappaB p50 nuclear translocation in TNFalpha-stimulated human A549 cells at 100 uM incubated for 1 hr prior TNFalpha challenge measured after 30 mins by Western blot analysis. The class given is cell-based. Summed up:
as §2

In data set [22] the test system is A549. The experiment in a line: Cytotoxicity against human A549 cells at 100 uM up to 7 hrs by crystal violet staining. The class given is cell-based. The note with it: a549, 7 h.
Data set [23] deals with T1, NF-kappa-B inhibitor alpha (Homo sapiens). The experiment in a line: Inhibition of IL1alpha-induced IkappaBalpha phosphorylation in human A549 cells at 10 to 100 uM incubated for 1 hr prior to IL1alpha challenge measured after 15 mins by Western blot analysis in the presence of proteasome inhibitor MG-132. The data set is classed as cell-based. Summed up: as §3
The target is the same in data set [24]. The experiment in a line: Inhibition of TNF-alpha-induced IkappaBalpha phosphorylation in human A549 cells at 10 to 100 uM incubated for 1 hr prior to TNFalpha challenge measured after 15 mins by Western blot analysis in the presence of proteasome inhibitor MG-132. The data set is classed as cell-based. Summed up: as §3
In data set [25] the test system is A549. Nature of the data set: Cytotoxicity against human A549 cells at 100 uM up to 7 hrs by MTT assay. The data set is classed as cell-based. To be noted: a549, 7 h.

Transcription factor p65 (Homo sapiens), sequence (Q04206 whole entry): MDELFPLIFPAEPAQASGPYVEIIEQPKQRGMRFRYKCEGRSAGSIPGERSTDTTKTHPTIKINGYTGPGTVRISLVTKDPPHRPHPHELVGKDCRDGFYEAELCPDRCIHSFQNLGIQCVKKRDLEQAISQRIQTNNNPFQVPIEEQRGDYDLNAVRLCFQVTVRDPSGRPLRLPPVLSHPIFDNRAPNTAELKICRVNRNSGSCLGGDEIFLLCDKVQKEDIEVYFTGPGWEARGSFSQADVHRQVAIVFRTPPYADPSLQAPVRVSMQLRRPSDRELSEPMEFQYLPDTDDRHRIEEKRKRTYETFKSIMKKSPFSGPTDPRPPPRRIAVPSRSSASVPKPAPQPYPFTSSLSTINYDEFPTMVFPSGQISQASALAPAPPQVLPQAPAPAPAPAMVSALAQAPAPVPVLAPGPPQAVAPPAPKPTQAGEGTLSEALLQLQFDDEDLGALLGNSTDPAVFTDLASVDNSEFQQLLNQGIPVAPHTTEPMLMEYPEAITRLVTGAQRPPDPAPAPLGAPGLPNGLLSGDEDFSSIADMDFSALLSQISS

What is called IC50 is the concentration that inhibits the measured activity by half. High values mean weaker potency, low ones greater potency. As to `C=C1C(=O)O[C@@H]2[C@H]3[C@H](C)C(=O)C=C[C@]3(C)CC[C@@H]12`, the inhibition entry in [1], in [8], in [14] and in [16] was “Dose-dependent effect” each time. For the same compound, the inhibition entry in [2], in [4], in [6], in [7], in [9] and in data set [10] was “Active” throughout. In addition, the inhibition entry in data set [11] and in data set [12] was “Active” throughout. Besides, the selectivity ratio in data set [3] came to 10. For the same compound, the values for the IC50 in [5], in data set [13] and in [15] were 120 µM, 4.3 µM and 10 µM, respectively.
`C=C1C(=O)O[C@@H]2[C@H]3[C@H](C)C(=O)[C@H](Br)C[C@]3(C)CC[C@@H]12`: the inhibition entry in data set [1], in [8], in data set [14] and in [16] was “Dose-dependent effect” in each case. For the same compound, the inhibition result in data set [2], in data set [4], in data set [6], in [7], in data set [9] and in data set [10] was “Active” each time. Besides, the inhibition result in [11] and in [12] was “Active” throughout. For the same compound, in data set [3], the selectivity ratio was 10. The IC50 amounted to 88 µM in data set [5], 2.8 µM in [13] and 3.4 µM in data set [15].
Consider `C[C@@H]1C(=O)O[C@H]2[C@H]1CC[C@@]1(C)C=CC(=O)[C@@H](C)[C@H]21`, for which the inhibition entry in data set [1], in data set [8], in data set [14] and in data set [16] was “Dose-dependent effect” throughout. Further, the half-maximal inhibitory concentration (IC50) in data set [5] was over 320 µM; in data set [13], 34 µM; in data set [15], 52 µM. Further, the inhibition entry in data set [17], in data set [18], in data set [19] and in [21] was “Active” each time. In addition, the Activity entry in [20] was “Toxic”.
Take `C[C@@H]1C(=O)O[C@H]2[C@H]1CC[C@@]1(C)C[C@@H](Br)C(=O)[C@@H](C)[C@H]21`: the results for the Activity result in [22], in [20] and in data set [25] were “Non-toxic”, “Toxic” and “Non-toxic”, respectively. Besides, the inhibition entry in data set [1], in [8], in data set [14] and in [16] was “Dose-dependent effect” throughout. Further, the inhibition result in [2], in data set [4], in data set [23], in data set [7], in [9] and in [12] was “Active” in each case. Further, the inhibition entry in data set [24] is “Active”. Also, the IC50 in [5] is over 320 µM; in data set [13] it was 4.6 µM; in data set [15], 10 µM. In addition, in [6], the inhibition entry is “inactive”.
Regarding `C[C@@H]1C(=O)O[C@H]2[C@H]1CC[C@@]1(C)CCC(=O)[C@@H](C)[C@H]21`, the concentration for half-maximal inhibition (IC50) in data set [5], in data set [13] and in data set [15] was over 320 µM throughout. The inhibition result in data set [14] and in data set [16] was “inactive” each time.
In the case of `C[C@H]1[C@@H]2[C@H]3OC(=O)[C@@H](C)[C@@H]3CC[C@@]2(C)C=C[C@@H]1O`, the IC50 in data set [5], in data set [13] and in data set [15] was over 320 µM each time. Also, the inhibition result in data set [14] and in data set [16] was “inactive” each time.
As to `C=C1C(=O)O[C@@H]2[C@H]3[C@H](C)C(=O)CC[C@]3(C)CC[C@@H]12`, the inhibition result in data set [1], in data set [8], in data set [14] and in data set [16] was “Dose-dependent effect” in each case. Also, the inhibition entry in [2], in data set [4], in [6], in data set [7], in data set [9] and in data set [10] was “Active” each time. The inhibition result in [11] and in data set [12] was “Active” in each case. Also, the selectivity ratio in data set [3] came out at 10. For the same compound, the IC50 in data set [5] is 110 µM; in data set [13] it was 4.3 µM; in data set [15], 6.2 µM.
Regarding `C=C1C(=O)O[C@@H]2[C@H]3[C@H](C)[C@@H](O)C=C[C@]3(C)CC[C@@H]12`, the inhibition result in data set [1], in [8], in data set [14] and in data set [16] was “Dose-dependent effect” throughout. Besides, the inhibition result in data set [2], in data set [6], in data set [10] and in data set [11] was “inactive” in each case. Also, the selectivity ratio in data set [3] was found to be 10. Also, the inhibition result in data set [4], in data set [7], in [9] and in data set [12] was “Active” each time. In addition, the IC50 was 140 µM in data set [5], 6.1 µM in data set [13] and 23 µM in data set [15].
